BaF3 parental – counter-screen for JAK2V617F inhibitors: parental Ba/F3 viability inhibitors; CellTiter-Glo ATP luminescence; inhibition, % at 5.6 µM; 220,000 compounds, 1.1% hits;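 active = inhibition above a per-campaign cutoff, the mean inhibition of all tested compounds plus 3 SD, cut at about 27% in these data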;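 also: 0% = DMSO wells and 100% = JAK Inhibitor I control wells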
APP 5UTR inh – APP translation inhibition | SH-SY5Y APP 5'UTR-luciferase reporter, luminescence | 190,000 compounds, 0.82% hits | inhibition, % at 2 µM;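 active = inhibition above a set limit, derived from the sample mean plus 3 SD, cut at about 45% in these data; inconclusive = one replicate passes the limit while the other fails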
Ba/F3 V617F tox – loss of viability in JAK2V617F-driven Ba/F3 cells. Ba/F3 EpoR-JAK2V617F viability, ATP luminescence. inhibition, % at 5.6 µM. 220,000 compounds, 1.1% hits. AID 1446;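 active = inhibition above the campaign mean plus 3 SD over all tested compounds, cut at about 24% in these data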;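 also: cytokine-independent growth of Ba/F3 cells driven by EpoR plus mutant JAK2; 0% = DMSO-treated cells and 100% = JAK inhibitor I control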
IEC-6 tox – IEC-6 cytotoxicity, counter-screen for KLF5 inhibitors | luminescence viability | inhibition, % at 5 µM | 290,000 compounds, 0.78% hits | AID 1825; in the data active = inhibition above about 22%;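 also: 0% = plate median of test compound wells and 100% = cytotoxic reference compound wells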
bCat nuc transl – alters nuclear translocation of beta-catenin in HeLa cells | immunofluorescence imaging | nuclear translocation activity, % at 5 µM | 190,000 compounds, 0.3% hits;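 active = nuclear translocation activity above 50% at 5 µM, with a well cell count of 50 or more; inconclusive = wells under 50 cells across six images, flagged as toxic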;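 also: per-cell ratio of nuclear to cytoplasmic median beta-catenin stain intensity; plate controls were DMSO negative control for no effect and GSK-3 inhibitor IX positive control for full effect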
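Assay system: human HeLa cells, native beta-catenin; doses: 5 µM primary, 0.02–20 µM confirmation; incubation: compound treatment 24 h, 37°C, 5% CO2; technique: fluorescence imaging of beta-catenin antibody stain plus DAPI; measure: % activation, nuclear-to-cytoplasmic median beta-catenin signal ratio per cell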
MT stabilizer – microtubule stabilizers in HeLa cells; HeLa tubulin immunostaining HCS, 24 h; share of cells brighter than vehicle mean+2SD; % tubulin-high responders, % at 10 µM; 200,000 compounds, 0.83% hits; AID 2205;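 active = plate Z-score above 3 for both tubulin-high and condensed-nucleus cell shares, with cell loss under 80%, at 10 µM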;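 also: anti alpha tubulin signal scored within the nucleus-defined area of each cell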
Starred values were filed as active, the others as inactive; ? = inconclusive; · = no result given. Shown are actives, neighbours in structure and some others; about 2.2% of the full set was active somewhere.

SMILES	BaF3 parental	APP 5UTR inh	Ba/F3 V617F tox	IEC-6 tox	bCat nuc transl	MT stabilizer
COc1ccc(Cn2c(=O)c3[nH]cnc3n(-c3ccccc3C)c2=O)cc1	0	·	0	7	73*	·
COc1cc(CNCc2ccccc2Cl)ccc1OCC(=O)NC1CCCCC1	·	·	·	-4	·	·
COc1ccc(-c2cn(-c3ccccc3)c3[n+]2CCS3)cc1	67*	5	76*	10	-3	3
COc1cccc(-c2ccc(NC(=O)C3CCCN(Cc4nccn4C)C3)cc2)c1 (centres undefined)	·	·	·	5	·	·
CC(SCc1ccccc1)C(=O)Nc1ccccc1F (centres undefined)	·	·	·	6	·	·
Cc1cccc(-n2c(CNC(=O)c3cccc([N+](=O)[O-])c3C)n[nH]c2=S)c1	4	8	4	-8	-1	14*
Cc1ccc(C)c(S(=O)(=O)N2CCN(Cc3ccc(O)c4ncccc34)CC2)c1	1	56*	21	-1	-4	5
O=C(c1cc2sccc2n1Cc1ccc(F)cc1)N1CCCc2ccccc21	-3	58*	-3	2	-2	2
CCOC(=O)c1c(S(=O)(=O)NCC(C)c2ccccc2)c(C)n(C)c1C (centres undefined)	·	·	·	1	·	·
O=C(c1ccccc1)C1C(c2ccccc2)C1[N+](=O)[O-] (centres undefined)	-9	·	9	12	0	·
O=C(Nc1cccnc1Cl)c1ccc(S(=O)(=O)N2CCCCCC2)cc1	4	90*	0	-2	-6	2
Cc1c(Cc2ccccc2)sc(NC(=O)/C=C/c2cccc3ccccc23)c1C(N)=O	1	7	-1	-4	1	18*
Cc1cccc(OCc2nnc(SCC(=O)NC3CCCC3)n2C)c1	·	·	·	-6	·	·
COc1ccc(NC(=O)c2cn(CCC#N)nc2-c2cc3ccccc3o2)cc1	3	46*	7	-8	-2	7
CCOC(=O)C1=C(CNCc2ccc(C)cc2)NC(=O)NC1c1ccc(OC)cc1 (centres undefined)	28*	1	52*	16	-2	9
CCCCC(Br)C(=O)Nc1ccc(S(=O)(=O)Nc2cc(C)nc(C)n2)cc1 (centres undefined)	·	·	·	-1	·	·
O=C1CCC[C@@H]2[C@H]3CCC[N+]4([O-])CCC[C@@H](CN12)[C@@H]34 (some centres undefined)	·	·	·	1	·	·
Cc1cccc(N2CCN(C(=O)c3ccncc3)CC2)c1C	7	4	5	10	·	45*
CCOc1cc(C2C3=C(CCCC3=O)N(C)C3=C2C(=O)CCC3)cc(Cl)c1O	58*	-42	58*	6	-2	4
COc1ccc2c(c1)[nH]c1c(N3CCN(Cc4ccc5c(c4)OCO5)CC3)ncnc12	37*	3	40*	14	1	4
O=C1/C(=C\c2ccc3ccccc3c2)CCCc2ccccc21	4	-41	0	0	50*	30*
CC(=O)c1cccc(NCC(=O)Nc2cc(S(=O)(=O)N3CCCCC3)ccc2C)c1	·	·	·	-1	·	·
N#CCCn1cc(C(=O)Nc2ccc(C(=O)O)cc2)c(-c2cc3ccccc3o2)n1	10	5	6	-1	0	3
O=[N+]([O-])c1ccc(C[n+]2cccc3ccc4cccnc4c32)cc1	76*	-26	60*	-2	-2	3
Cc1ccc(C)c(NC(=S)Nc2cccc3cnccc23)c1	3	-10	-3	9	-2	3
SMILES	BaF3 parental	APP 5UTR inh	Ba/F3 V617F tox	IEC-6 tox	bCat nuc transl	MT stabilizer
N#Cc1ccc(N2C(=O)[C@@H]3C(C(=O)c4ccc5ccccc5n4)=NN[C@@H]3C2=O)cc1	0	7	-4	4	-2	4
Cc1ccc(/C=C/C(=O)c2cc(Br)ccc2OC(=O)c2ccco2)cc1	1	51*	-4	-4	0	2
Cc1ccc(NC(=S)N=Nc2c(O)n(C)c3ccc(S(=O)(=O)N4CCOCC4)cc23)cc1C	2	70*	-1	-3	-1	4
O=C1CN(C(=O)CNC(=O)c2ccc(Cl)cc2Cl)CCN1	·	·	·	-1	·	·
COC(=O)C1=C(N)Oc2cc(N(C)C)ccc2C1c1ccccc1OC (centres undefined)	5	66*	-4	3	1	27*
CC(NC(=O)C1CCN(S(=O)(=O)c2ccc(Br)s2)CC1)c1ccccc1 (centres undefined)	·	·	·	6	·	·
O=c1c2c3c(sc2nc(NCCO)n1CCc1ccccc1)CCCCC3	12	3	4	10	32	19*
O=C(O)c1cccnc1SCc1cccc(Br)c1	·	·	·	7	·	·
CCOC(=O)C1=C(N)n2c(s/c(=C\c3ccco3)c2=O)=C(C(=O)OC(C)C)C1c1ccco1 (centres undefined)	7	-7	5	2	2	5
CC(=NCCc1c(C)[nH]c2ccc(OCc3ccccc3)cc12)C1=C(O)CC(c2ccccc2)CC1=O (centres undefined)	3	-22	-3	-4	-1	2
O=[N+]([O-])c1ccc(O)c(/C=N/Nc2ccccn2)c1	34*	76*	68*	5	23	4
CCc1ccc(N2CC(O)(c3cccs3)[N+]3=C2SCCC3)cc1 (centres undefined)	57*	1	52*	-2	-1	2
O=Cc1cn(CCOc2ccccc2F)c2ccccc12	·	·	·	3	·	·
CCOc1ccc(S(=O)(=O)c2cn(C)c3cc(OC)c(OC)cc3c2=O)cc1	·	·	·	-6	·	·
Cc1ccc(N(C(=O)c2snc(C(N)=O)c2N)C(C(=O)NCc2ccccc2)c2ccncc2)c(C)c1 (centres undefined)	·	·	·	6	·	·
C/C(=N\NC(=O)c1ccc(Cl)c(Cl)c1)c1ccc(Br)s1	4	52*	-3	-8	-1	5
O=S(=O)(NC1=NCCCCC1)c1ccccc1Cl	0	·	-4	-4	1	·
CCOc1ccc(C(=O)Nc2ccc(S(=O)(=O)N3CCN(C)CC3)cc2)cc1	·	·	·	-4	·	·
CC(C)c1ccc(CN2CCC(Oc3ccc(C(=O)N4CCCC4)cc3)CC2)cc1	·	·	·	-11	·	·
Nc1ncnc2c1ncn2[C@@H]1O[C@H](CO)[C@@H](O)[C@H]1O	5	-6	-4	0	-5	3
NNC(=O)c1cc2c(s1)CCCCCC2	5	70*	-3	7	0	3
Cc1ccc(C)c(CSC2=NCCN2S(=O)(=O)c2ccccc2)c1	·	·	·	-6	·	·
N#C/C(=C\c1cccn1-c1ccccc1)C(=O)NC1CCCCC1	7	-6	0	0	3	30*
CCCCC(=NCCc1c(C)[nH]c2ccc(OC)cc12)C1=C(O)CC(c2ccccc2)CC1=O (centres undefined)	4	78*	-3	1	17	17*
COc1cc(C2NC(=O)NC(C)=C2C(=O)OCC2CCCCC2)ccc1O (centres undefined)	·	·	·	-2	·	·
CN1CCN(CC(=O)N2c3ccccc3C(C)(c3ccccc3)CC2(C)C)CC1 (centres undefined)	3	-11	30*	4	1	1
O=P(O)(O)c1cc(-c2ccccc2)oc1-c1ccccc1	28*	·	-1	-5	1	·
Cc1cccc(-c2nnc3n2N=C(c2ccccc2)CS3)c1	4	-6	-1	1	2	3
COc1ccc(C(=O)CC2(C(=O)O)CCCCC2)cc1	·	·	·	-8	·	·
CN(C)CCCNS(=O)(=O)c1ccc(N2CCC(c3ccc(Cl)cc3)=N2)cc1	22	3	3	6	73*	2
